Test results reported in ChEMBL document CHEMBL5678802, “Small-molecule p21-activated kinase inhibitor PF-3758309 is a potent inhibitor of oncogenic signaling and tumor growth” (Proc Natl Acad Sci U S A, 2010).
Active and inactive are the calls of the source. No cut-off for these calls is given here.

Tests used:
[1] = test system: SW948; assay: Antiproliferative activity against human SW948 cells assessed as inhibition of cell proliferation incubated for 3 days by CellTiter-Glo Luminescent Cell Viability Assay; format: functional, cell-based; settings: SW948, 72 h
Procedure, shortened: (§1)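 Cells of each line were plated in 384-well plates on day 1 and exposed to compound from day 2 for 3 days. On day 5 all medium was aspirated. Viable cell number was read by CellTiter-Glo luminescence, which quantifies cellular ATP.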

[2] = test system: HCT-116; assay: Antiproliferative activity against human HCT-116 cells assessed as inhibition of cell proliferation incubated for 3 days by CellTiter-Glo Luminescent Cell Viability Assay; format: functional, cell-based; settings: HCT-116, 72 h
Procedure, shortened: (§2)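 Cancer cell lines seeded in 384-well plates on day 1; compound added on day 2 and left for 3 days. On day 5 all medium was aspirated, and viable cells were quantified by CellTiter-Glo luminescence, which measures cellular ATP. Dose-dependent effects on proliferation were determined.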

[3] = biological target: T1, Serine/threonine-protein kinase D1 (Homo sapiens, UniProt Q15139); assay: Inhibition of human PKCmu assessed as inhibition constant in presence of ATP
T1 sequence (Q15139 whole entry): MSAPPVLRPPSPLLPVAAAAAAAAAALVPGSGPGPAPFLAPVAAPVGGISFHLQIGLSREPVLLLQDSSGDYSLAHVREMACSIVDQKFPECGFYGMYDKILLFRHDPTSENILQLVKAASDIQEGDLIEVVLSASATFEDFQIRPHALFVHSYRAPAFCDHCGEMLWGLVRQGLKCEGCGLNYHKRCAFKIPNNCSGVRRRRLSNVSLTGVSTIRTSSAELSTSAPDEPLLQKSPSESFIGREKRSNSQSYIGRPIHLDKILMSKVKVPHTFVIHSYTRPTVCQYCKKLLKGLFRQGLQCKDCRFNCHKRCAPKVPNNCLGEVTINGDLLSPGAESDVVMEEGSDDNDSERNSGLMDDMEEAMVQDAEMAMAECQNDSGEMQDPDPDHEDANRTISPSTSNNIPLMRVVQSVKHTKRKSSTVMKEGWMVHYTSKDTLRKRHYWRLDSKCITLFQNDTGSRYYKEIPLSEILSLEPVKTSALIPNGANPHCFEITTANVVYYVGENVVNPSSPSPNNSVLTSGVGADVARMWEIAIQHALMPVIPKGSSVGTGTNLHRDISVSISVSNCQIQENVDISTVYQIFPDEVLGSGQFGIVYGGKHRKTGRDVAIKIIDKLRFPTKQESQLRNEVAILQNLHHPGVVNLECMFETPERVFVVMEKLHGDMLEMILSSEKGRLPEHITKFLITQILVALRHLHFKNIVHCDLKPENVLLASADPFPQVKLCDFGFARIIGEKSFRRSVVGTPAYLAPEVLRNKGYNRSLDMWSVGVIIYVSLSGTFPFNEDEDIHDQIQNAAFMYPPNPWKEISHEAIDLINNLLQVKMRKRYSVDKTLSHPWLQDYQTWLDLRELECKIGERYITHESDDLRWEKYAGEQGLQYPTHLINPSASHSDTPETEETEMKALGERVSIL

[4] = test system: CAPAN-1; assay: Antiproliferative activity against human CAPAN-1 cells assessed as inhibition of cell proliferation incubated for 3 days by CellTiter-Glo Luminescent Cell Viability Assay; format: functional, cell-based; settings: CAPAN-1, 72 h; procedure, shortened: as §2
[5] = Antiproliferative activity against human Panc 05.04 cells assessed as inhibition of cell proliferation incubated for 3 days by CellTiter-Glo Luminescent Cell Viability Assay; format: functional, cell-based; settings: Panc 05.04, 72 h; procedure, shortened: as §1
[6] = biological target: Tyrosine-protein kinase Fgr (Homo sapiens, UniProt P09769); assay: Inhibition of human FGR assessed as inhibition constant in presence of ATP
[7] = biological target: T2, cGMP-dependent protein kinase 1 (Homo sapiens, UniProt Q13976); assay: Inhibition of human PRKG1 in presence of ATP by cellular assay
T2 sequence (Q13976 whole entry): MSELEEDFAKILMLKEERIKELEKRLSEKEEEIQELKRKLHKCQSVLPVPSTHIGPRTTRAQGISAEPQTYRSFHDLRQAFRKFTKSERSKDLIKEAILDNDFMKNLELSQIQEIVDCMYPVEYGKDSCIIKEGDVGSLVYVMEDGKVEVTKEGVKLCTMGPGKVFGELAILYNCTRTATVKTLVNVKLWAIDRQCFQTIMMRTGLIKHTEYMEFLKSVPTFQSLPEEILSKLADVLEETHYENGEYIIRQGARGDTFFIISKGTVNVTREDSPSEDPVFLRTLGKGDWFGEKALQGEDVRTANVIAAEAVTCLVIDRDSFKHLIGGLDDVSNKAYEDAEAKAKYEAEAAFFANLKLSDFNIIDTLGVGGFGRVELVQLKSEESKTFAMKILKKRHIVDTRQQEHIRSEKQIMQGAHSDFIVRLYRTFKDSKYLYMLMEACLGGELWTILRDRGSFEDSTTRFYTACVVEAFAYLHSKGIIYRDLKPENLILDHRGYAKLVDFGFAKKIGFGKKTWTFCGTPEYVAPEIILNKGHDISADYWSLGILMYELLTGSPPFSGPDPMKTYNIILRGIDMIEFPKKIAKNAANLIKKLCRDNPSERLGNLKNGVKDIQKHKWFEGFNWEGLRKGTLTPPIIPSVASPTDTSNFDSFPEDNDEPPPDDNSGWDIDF

[8] = test system: BXPC-3; assay: Antiproliferative activity against human BXPC-3 cells assessed as inhibition of cell proliferation incubated for 3 days by CellTiter-Glo Luminescent Cell Viability Assay; format: functional, cell-based; settings: BXPC-3, 72 h; procedure, shortened: as §2
[9] = biological target: Ribosomal protein S6 kinase alpha-1 (Homo sapiens, UniProt Q15418); assay: Inhibition of human RSK1 in presence of ATP
[10] = test system: HCT-116; assay: Antitumor activity against human HCT-116 cells xenografted in nude mouse assessed as reduction in Elk phosphorylation at S383 residue at 15 to 150 mg/kg/day administered via pump for 18 hrs by Reverse-Phase protein array analysis; format: functional, organism-based; settings: dose 15-150 mg/kg/day
[11] = test system: NCI-H1573; assay: Antiproliferative activity against human NCI-H1573 cells assessed as inhibition of cell proliferation incubated for 3 days by CellTiter-Glo Luminescent Cell Viability Assay; format: functional, cell-based; settings: NCI-H1573, 72 h; procedure, shortened: as §2
[12] = test system: LS-123; assay: Antiproliferative activity against human LS-123 cells assessed as inhibition of cell proliferation incubated for 3 days by CellTiter-Glo Luminescent Cell Viability Assay; format: functional, cell-based; settings: LS-123, 72 h; procedure, shortened: as §2
[13] = test system: MDA-MB-361; assay: Antiproliferative activity against human MDA-MB-361 cells assessed as inhibition of cell proliferation incubated for 3 days by CellTiter-Glo Luminescent Cell Viability Assay; format: functional, cell-based; settings: MDA-MB-361, 72 h; procedure, shortened: as §2
[14] = test system: NCI-H520; assay: Inhibition of anchorage independent cell growth in human NCI-H520 cells incubated for 6 days by Alamar blue reagent based fluorescence plate reader analysis; format: functional; settings: NCI-H520, 144 h
[15] = test system: Calu-1; assay: Antiproliferative activity against human Calu-1 cells assessed as inhibition of cell proliferation incubated for 3 days by CellTiter-Glo Luminescent Cell Viability Assay; format: functional, cell-based; settings: Calu-1, 72 h; procedure, shortened: as §2
[16] = test system: PANC-1; assay: Antiproliferative activity against human PANC-1 cells assessed as inhibition of cell proliferation incubated for 3 days by CellTiter-Glo Luminescent Cell Viability Assay; format: functional, cell-based; settings: PANC-1, 72 h; procedure, shortened: as §1

Sequence of Ribosomal protein S6 kinase alpha-1 (Q15418 whole entry): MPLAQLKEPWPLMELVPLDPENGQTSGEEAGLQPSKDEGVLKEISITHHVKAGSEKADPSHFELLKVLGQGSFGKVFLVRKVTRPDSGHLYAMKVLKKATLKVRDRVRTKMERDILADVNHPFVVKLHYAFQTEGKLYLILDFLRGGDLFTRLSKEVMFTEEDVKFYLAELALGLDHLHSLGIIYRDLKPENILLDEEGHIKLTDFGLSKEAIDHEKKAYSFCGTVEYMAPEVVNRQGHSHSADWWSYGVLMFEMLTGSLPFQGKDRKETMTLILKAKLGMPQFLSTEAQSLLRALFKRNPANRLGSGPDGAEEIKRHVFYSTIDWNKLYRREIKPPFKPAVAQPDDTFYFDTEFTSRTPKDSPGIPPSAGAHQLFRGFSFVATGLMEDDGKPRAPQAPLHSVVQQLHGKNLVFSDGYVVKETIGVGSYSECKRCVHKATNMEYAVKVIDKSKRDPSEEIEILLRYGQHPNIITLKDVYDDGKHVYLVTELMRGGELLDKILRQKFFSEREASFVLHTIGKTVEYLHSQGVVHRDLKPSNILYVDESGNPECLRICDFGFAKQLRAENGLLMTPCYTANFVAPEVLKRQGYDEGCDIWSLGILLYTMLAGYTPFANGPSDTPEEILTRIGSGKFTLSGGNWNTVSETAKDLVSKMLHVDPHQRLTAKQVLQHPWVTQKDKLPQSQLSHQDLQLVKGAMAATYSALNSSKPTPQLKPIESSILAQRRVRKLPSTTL
Sequence of Tyrosine-protein kinase Fgr (P09769 whole entry): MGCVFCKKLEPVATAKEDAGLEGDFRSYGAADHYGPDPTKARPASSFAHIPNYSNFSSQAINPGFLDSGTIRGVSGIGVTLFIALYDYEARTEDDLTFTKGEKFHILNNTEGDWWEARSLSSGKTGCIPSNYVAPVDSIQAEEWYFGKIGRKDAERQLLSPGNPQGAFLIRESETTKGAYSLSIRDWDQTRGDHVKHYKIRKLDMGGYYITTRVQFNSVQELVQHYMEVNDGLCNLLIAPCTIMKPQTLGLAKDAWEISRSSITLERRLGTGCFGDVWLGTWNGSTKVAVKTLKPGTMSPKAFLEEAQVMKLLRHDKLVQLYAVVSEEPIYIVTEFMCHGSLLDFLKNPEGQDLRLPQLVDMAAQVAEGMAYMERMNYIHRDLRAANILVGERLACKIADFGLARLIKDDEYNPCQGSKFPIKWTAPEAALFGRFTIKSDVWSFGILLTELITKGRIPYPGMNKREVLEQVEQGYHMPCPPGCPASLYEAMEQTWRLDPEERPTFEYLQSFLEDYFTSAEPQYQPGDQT

- IC50 [1]: 4.3 nM
- IC50 [2]: 2.4 nM
- Ki [3]: 21 nM
- Ki [6]: 15 nM
- IC50 [7]: 3370 nM
- IC50 [8]: 39 nM
- IC50 [9]: 2 nM
- IC50 [11]: 22 nM
- IC50 [13]: 6.9 nM
- IC50 [14]: 1.13 nM
- IC50 [15]: 167 nM
- IC50 [16]: 856 nM
SMILES: Cc1nc(Nc2n[nH]c3c2CN(C(=O)N[C@H](CN(C)C)c2ccccc2)C3(C)C)c2sccc2n1 [PF-03758309]
- IC50 [4]: 1100 nM
- IC50 [5]: 51 nM
- Activity [10]: Active
- IC50 [12]: 10000 nM
